Experimental data: ChEMBL document CHEMBL2062373, “Discovery of pyrroloaminopyrazoles as novel PAK inhibitors” (J Med Chem, 2012); call rule not given here
Converted amounts (≈) assume the structure as drawn.

Key:
[1] = biological target: T1, Serine/threonine-protein kinase PAK 4 (Homo sapiens, UniProt O96013); assay: Inhibition of PAK4
[2] = Octanol/buffer partition coefficient, log D of the compound at pH 7.4; format: physicochemical
[3] = Aqueous solubility of the compound; format: physicochemical; settings: buffer
[4] = biological target: T2, Cyclin-dependent kinase 2 (Homo sapiens, UniProt P24941)
[5] = biological target: T1, Serine/threonine-protein kinase PAK 4; assay: Inhibition of PAK4-mediated GEF-H1 phosphorylation at Ser810 by cell based assay
[6] = Metabolic stability in human liver microsomes assessed as extraction ratio; format: ADME, Microsome; settings: read-out: ERH
[7] = Efflux ratio of permeability from basolateral to apical side over apical to basolateral side in human Caco2 cells; format: ADME, cell-based; settings: Caco-2
[8] = Clearance in rat at 5 mg/kg, iv and 10 mg/kg, po; format: ADME, organism-based; settings: in vivo
[9] = Volume of distribution at steady state in rat at 5 mg/kg, iv and 10 mg/kg, po; format: ADME, organism-based; settings: in vivo, read-out: Vdss
[10] = Half life in rat at 5 mg/kg, iv and 10 mg/kg, po; format: ADME, organism-based; settings: in vivo
[11] = Oral bioavailability in rat at 10 mg/kg; format: ADME, organism-based; settings: in vivo
Mus musculus [12] = assay: Down regulation of GEF-H1 phosphorylation in human HCT116 cells xenografted in mouse tumor at 80 mg/kg/day, sc administered via continuous infusion measured after 18 hrs; format: functional, HCT-116; settings: route subcutaneous
How it was run: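 Tumour-bearing mice received drug by continuous infusion from an implanted subcutaneous pump at 80 mg/kg/day. Tumours were taken at 18 h and pGEF-H1 levels were measured. Downregulation is expressed as percent reduction.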

[13] = Metabolic stability of the compound in human liver microsomes assessed as compound remaining after 30 mins; format: ADME, Microsome; settings: read-out: Stability
[14] = biological target: T2, Cyclin-dependent kinase 2; assay: Inhibition of CDK2 at 1 uM
Mus musculus [15] = assay: Free dug level in mouse xenografted with human M24 cells at 7.5 mg/kg, po BID for 15 days; format: ADME, organism-based; design: dose 7.5 mg/kg, route oral; settings: in vivo, 360 h
How it was run: (§1)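 The read-out is free drug exposure, reported as unbound average concentration (free Cave) in nM. It was obtained from mice dosed orally at the stated regimen, sid or bid, during the xenograft efficacy study.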

[16] = Antitumor activity against human M24 cells xenografted in mouse assessed as tumor growth inhibition at 7.5 mg/kg, po BID for 15 days; format: functional; settings: M24, 360 h, read-out: TGI
Mus musculus [17] = assay: Free dug level in mouse xenografted with human M24 cells at 15 mg/kg, po BID for 15 days; format: ADME, organism-based; design: dose 15 mg/kg, route oral; settings: in vivo, 360 h; how it was run: as §1
[18] = Antitumor activity against human M24 cells xenografted in mouse assessed as tumor growth inhibition at 15 mg/kg, po BID for 15 days; format: functional; settings: M24, 360 h, read-out: TGI
[19] = biological target: AMP-activated protein kinase, AMPK (Homo sapiens) (UniProt P54646+O43741+P54619+Q9UGJ0+Q9Y478+Q13131+Q9UGI9); assay: Inhibition of AMPK at 1000 nM; format: protein-complex assay
[20] = biological target: Cyclin-dependent kinase 7 (Homo sapiens) (UniProt P50613); assay: Inhibition of cdk7 at 1000 nM
[21] = biological target: Mitogen-activated protein kinase 1 (Homo sapiens, UniProt P28482); assay: Inhibition of Erk2 at 1000 nM
[22] = biological target: T3, Lymphokine-activated killer T-cell-originated protein kinase (Homo sapiens) (UniProt Q96KB5); assay: Inhibition of PBK at 1000 nM
T3 sequence (whole entry): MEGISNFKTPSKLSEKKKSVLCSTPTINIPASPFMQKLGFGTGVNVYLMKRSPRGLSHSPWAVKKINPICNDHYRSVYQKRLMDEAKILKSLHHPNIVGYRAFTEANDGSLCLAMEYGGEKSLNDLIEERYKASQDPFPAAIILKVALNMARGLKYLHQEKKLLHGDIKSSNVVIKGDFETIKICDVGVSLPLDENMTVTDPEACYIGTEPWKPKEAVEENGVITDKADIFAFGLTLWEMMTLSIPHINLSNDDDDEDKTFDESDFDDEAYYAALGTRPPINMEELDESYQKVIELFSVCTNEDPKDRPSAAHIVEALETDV

[23] = biological target: Glycogen synthase kinase-3 beta (Homo sapiens, UniProt P49841); assay: Inhibition of GSK3beta at 1000 nM
Homo sapiens [24] = organism: Homo sapiens; assay: Inhibition of RSK at 1000 nM
Homo sapiens [25] = organism: Homo sapiens; assay: Inhibition of PKA at 1000 nM
[26] = biological target: Serine/threonine-protein kinase MARK1 (Homo sapiens, UniProt Q9P0L2); assay: Inhibition of MARK at 1000 nM
[27] = biological target: Serine/threonine-protein kinase 26 (Homo sapiens) (UniProt Q9P289); assay: Inhibition of MST4 at 1000 nM
Mus musculus [28] = assay: Free dug level in mouse xenografted with human HCT116 cells at 25 mg/kg, po BID for 15 days; format: ADME, organism-based, HCT-116; design: dose 25 mg/kg, route oral; settings: in vivo, 360 h; how it was run: as §1
HCT-116 [29] = assay: Antitumor activity against human HCT116 cells xenografted in mouse assessed as tumor growth inhibition at 25 mg/kg, po BID for 15 days; format: functional; settings: HCT-116, 360 h, read-out: TGI
Mus musculus [30] = assay: Free dug level in mouse xenografted with human HCT116 cells at 50 mg/kg, po SID for 15 days; format: ADME, organism-based, HCT-116; design: dose 50 mg/kg, route oral; settings: in vivo, 360 h; how it was run: as §1
HCT-116 [31] = assay: Antitumor activity against human HCT116 cells xenografted in mouse assessed as tumor growth inhibition at 50 mg/kg, po SID for 15 days; format: functional; settings: HCT-116, 360 h, read-out: TGI

T1 sequence (O96013 whole entry): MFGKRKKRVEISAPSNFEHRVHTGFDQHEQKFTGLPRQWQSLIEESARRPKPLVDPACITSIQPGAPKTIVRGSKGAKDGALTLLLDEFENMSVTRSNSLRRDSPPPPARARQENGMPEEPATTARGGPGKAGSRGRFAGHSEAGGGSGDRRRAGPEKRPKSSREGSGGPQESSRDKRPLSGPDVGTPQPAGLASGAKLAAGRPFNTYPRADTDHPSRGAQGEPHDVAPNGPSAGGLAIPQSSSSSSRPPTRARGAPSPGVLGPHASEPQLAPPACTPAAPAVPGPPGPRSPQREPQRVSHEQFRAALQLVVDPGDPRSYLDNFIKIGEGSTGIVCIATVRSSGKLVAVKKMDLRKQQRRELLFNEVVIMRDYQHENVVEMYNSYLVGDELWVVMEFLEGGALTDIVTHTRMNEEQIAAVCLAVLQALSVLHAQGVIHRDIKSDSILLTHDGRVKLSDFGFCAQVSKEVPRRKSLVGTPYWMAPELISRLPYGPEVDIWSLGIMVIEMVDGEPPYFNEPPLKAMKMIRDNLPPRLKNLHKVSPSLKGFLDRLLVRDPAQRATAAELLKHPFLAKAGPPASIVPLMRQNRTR
Chain of Serine/threonine-protein kinase MARK1 (Q9P0L2 whole entry, looked up): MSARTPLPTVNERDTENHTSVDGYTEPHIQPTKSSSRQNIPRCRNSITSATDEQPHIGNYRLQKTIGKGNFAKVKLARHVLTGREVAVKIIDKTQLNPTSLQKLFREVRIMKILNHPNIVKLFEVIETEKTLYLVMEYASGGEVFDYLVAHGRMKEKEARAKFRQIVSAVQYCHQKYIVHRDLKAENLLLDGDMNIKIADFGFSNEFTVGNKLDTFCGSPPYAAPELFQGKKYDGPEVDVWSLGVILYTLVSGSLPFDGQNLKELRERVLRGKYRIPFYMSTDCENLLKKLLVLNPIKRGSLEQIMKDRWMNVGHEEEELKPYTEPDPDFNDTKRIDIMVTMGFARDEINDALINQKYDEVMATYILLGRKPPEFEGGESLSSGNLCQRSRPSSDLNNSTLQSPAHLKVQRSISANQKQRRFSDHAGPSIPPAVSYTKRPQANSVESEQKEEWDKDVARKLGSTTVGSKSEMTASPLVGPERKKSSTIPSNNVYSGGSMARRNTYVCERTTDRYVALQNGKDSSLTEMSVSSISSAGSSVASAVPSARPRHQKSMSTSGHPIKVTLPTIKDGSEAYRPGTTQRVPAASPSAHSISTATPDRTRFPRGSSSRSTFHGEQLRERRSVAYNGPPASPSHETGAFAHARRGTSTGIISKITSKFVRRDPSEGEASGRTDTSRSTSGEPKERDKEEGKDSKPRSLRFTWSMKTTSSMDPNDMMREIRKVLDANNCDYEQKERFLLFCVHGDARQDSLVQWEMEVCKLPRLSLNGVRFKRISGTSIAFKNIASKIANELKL
Chain of Mitogen-activated protein kinase 1 (P28482 whole entry): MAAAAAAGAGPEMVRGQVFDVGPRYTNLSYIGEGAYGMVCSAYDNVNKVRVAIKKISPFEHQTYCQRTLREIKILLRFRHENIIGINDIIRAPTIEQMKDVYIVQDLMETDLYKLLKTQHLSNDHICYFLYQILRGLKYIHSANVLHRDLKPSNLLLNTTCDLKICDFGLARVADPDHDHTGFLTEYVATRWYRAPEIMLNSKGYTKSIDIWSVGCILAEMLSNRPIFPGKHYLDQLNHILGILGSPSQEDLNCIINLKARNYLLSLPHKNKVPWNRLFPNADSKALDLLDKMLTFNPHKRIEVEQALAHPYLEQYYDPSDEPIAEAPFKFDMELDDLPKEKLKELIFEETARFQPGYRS
Chain of Glycogen synthase kinase-3 beta (P49841 whole entry, looked up): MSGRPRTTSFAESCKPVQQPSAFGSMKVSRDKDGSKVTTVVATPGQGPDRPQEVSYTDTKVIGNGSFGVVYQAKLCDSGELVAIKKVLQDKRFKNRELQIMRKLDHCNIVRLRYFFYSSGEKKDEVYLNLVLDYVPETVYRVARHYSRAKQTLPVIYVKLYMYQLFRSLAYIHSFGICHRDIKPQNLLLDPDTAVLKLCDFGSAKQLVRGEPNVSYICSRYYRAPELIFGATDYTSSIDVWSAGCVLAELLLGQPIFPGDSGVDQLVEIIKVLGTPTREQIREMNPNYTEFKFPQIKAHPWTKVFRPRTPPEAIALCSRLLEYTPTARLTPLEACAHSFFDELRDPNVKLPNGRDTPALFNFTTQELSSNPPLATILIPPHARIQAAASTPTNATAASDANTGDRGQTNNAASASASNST
Chain of Cyclin-dependent kinase 7 (Homo sapiens) (P50613 whole entry): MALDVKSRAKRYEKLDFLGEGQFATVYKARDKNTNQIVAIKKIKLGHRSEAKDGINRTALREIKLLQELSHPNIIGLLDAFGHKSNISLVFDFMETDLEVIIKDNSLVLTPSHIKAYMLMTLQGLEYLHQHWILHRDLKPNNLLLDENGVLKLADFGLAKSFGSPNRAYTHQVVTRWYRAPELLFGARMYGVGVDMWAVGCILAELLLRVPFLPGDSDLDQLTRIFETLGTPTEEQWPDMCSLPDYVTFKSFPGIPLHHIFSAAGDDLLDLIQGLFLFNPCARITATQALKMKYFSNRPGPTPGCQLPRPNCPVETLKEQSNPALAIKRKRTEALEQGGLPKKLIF
Chain of Serine/threonine-protein kinase 26 (Homo sapiens) (Q9P289 2-416 limits assumed): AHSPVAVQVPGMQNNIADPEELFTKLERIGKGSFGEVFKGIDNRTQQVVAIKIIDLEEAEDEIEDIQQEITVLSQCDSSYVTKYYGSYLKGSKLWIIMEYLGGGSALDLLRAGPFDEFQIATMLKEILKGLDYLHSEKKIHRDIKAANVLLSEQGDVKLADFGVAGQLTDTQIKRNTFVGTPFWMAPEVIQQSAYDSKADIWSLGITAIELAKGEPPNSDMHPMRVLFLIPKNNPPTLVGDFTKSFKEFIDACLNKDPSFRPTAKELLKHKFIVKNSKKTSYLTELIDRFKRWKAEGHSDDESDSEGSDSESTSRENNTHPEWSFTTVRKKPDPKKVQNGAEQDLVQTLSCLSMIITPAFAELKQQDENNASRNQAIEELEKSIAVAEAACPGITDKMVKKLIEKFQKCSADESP

Structure (SMILES) | Ki [1] | logD [2] | EC50 ([5]; read-out: EC50) | hepatic extraction ratio [6] | efflux ratio [7] | clearance [8] | Vd [9] | half-life [10] | bioavailability [11] | also measured
CN(C)C[C@@H](NC(=O)c1ccc2[nH]nc(-c3nc4ccc(NCc5ccc(-c6ccccn6)cc5)cc4[nH]3)c2c1)c1ccccc1 | 2.8 nM |  |  |  |  |  |  |  |  | 
CN(C)C[C@@H](OC(=O)N1Cc2c(NC(=O)c3ccccc3)n[nH]c2C1(C)C)c1ccccc1 |  | 2.66 |  |  |  |  |  |  |  | solubility [3]: 434 µM (≈ 194 µg/mL); Ki [4]: 2000 nM
CN1CCN(C(=O)N2Cc3c(n[nH]c3NC(=O)c3ccccc3)C2(C)C)C(c2ccccc2)C1 (stereo unspecified) | 207 nM | 3.2 | 21 nM | 0.7 | 187 |  |  |  |  | 
CN(C)C[C@@H](OC(=O)N1Cc2c(NC(=O)C3(C(F)(F)F)CC3)n[nH]c2C1(C)C)c1ccccc1 |  | 1.5 | 7 nM | 0.42 |  | 24.1 mL/min/kg | 2.8 L/kg | 1.5 h | 46% | 
CN(C)C[C@@H](OC(=O)N1Cc2c(NC(=O)c3ccc(F)cc3F)n[nH]c2C1(C)C)c1ccccc1 |  | 2.68 | 15 nM | 0.9 | 1.17 |  |  |  |  | 
CN(C)C[C@@H](OC(=O)N1Cc2c(NC(=O)C3CCCCO3)n[nH]c2C1(C)C)c1ccccc1 (mixture of isomers) |  | 2.48 |  | 1 | 3.6 |  |  |  |  | 
CN(C)C[C@@H](NC(=O)N1Cc2c(NC(=O)c3ccccc3)n[nH]c2C1(C)C)c1ccccc1 | 30 nM | 1.77 |  | 0.39 | 326 |  |  |  |  | solubility [3]: 395 µM (≈ 176 µg/mL); Activity (Mus musculus [12]): 61%; Ki [4]: 1800 nM
CN(C)C[C@@H](NC(=O)c1ccc2[nH]nc(-c3nc4ccccc4[nH]3)c2c1)c1ccccc1 | 6 nM | 3.6 | 12.6 nM |  |  |  |  |  |  | 
CN(C)C[C@@H](OC(=O)N1Cc2c(NC(=O)C3(C(F)(F)F)CCC3)n[nH]c2C1(C)C)c1ccccc1 |  | 1.6 | < 1 nM | 0.6 |  |  |  |  |  | 
CN(C)C[C@@H](OC(=O)N1Cc2c(NC(=O)C3CCCO3)n[nH]c2C1(C)C)c1ccccc1 (mixture of isomers) |  | 2.08 |  | 0.4 | 8.7 | 69 mL/min/kg | 2.2 L/kg | 0.5 h | 20% | 
CN(C)C[C@H](c1ccccc1)N(C)C(=O)N1Cc2c(NC(=O)c3ccccc3)n[nH]c2C1(C)C |  | 2.68 |  | 0.5 | 53.6 |  |  |  |  | EC50 [5]: Not Active
CN1CCN(C(=O)N2Cc3c(NC(=O)c4cccc(Oc5ccccc5)c4)n[nH]c3C2(C)C)[C@@H](Cc2ccccc2)C1 |  | 5.45 | 810 nM |  |  |  |  |  |  | remaining at 0.5 h [13]: 2%; inhibition [14]: 20%
CN(C)C[C@@H](NC(=O)N1Cc2c(NC(=O)c3ccccc3F)n[nH]c2C1(C)C)c1ccccc1 |  | 2.33 |  | 0.38 | 231 |  |  |  |  | 
CN(C)C[C@@H](OC(=O)N1Cc2c(NC(=O)C(C)(C)C(F)(F)F)n[nH]c2C1(C)C)c1ccccc1 |  | 1.61 | 1 nM | 0.55 |  | 37 mL/min/kg | 4.3 L/kg | 1.3 h | 45% | Drug uptake(free) (Mus musculus [15]): 13.9 nM; inhibition in vivo at 7.5 mg/kg [16]: 67%; Drug uptake(free) (Mus musculus [17]): 31 nM; inhibition in vivo at 15 mg/kg [18]: 87%; inhibition [19]: > 70%; inhibition [20]: > 70%; inhibition [21]: > 70%; inhibition [22]: > 70%; inhibition [23]: > 70%; inhibition (Homo sapiens [24]): > 70%; inhibition (Homo sapiens [25]): > 70%; inhibition [26]: > 70%; inhibition [27]: > 70%
CN(C)C[C@@H](OC(=O)N1Cc2c(NC(=O)c3ccccn3)n[nH]c2C1(C)C)c1ccccc1 |  | 2.23 |  | 0.67 | 1.61 | 146 mL/min/kg | 4.8 L/kg | 0.7 h | 2% | 
CN(C)C[C@@H](OC(=O)N1Cc2c(NC(=O)c3ccc(F)cc3)n[nH]c2C1(C)C)c1ccccc1 | 13 nM | 2.79 | 9 nM | 0.7 | 7 | 98 mL/min/kg | 6.1 L/kg | 1.1 h | 9% | solubility [3]: 404 µM (≈ 188 µg/mL); Drug uptake(free) (Mus musculus [28]): 25 nM; inhibition in vivo at 25 mg/kg (HCT-116 [29]): 61%; Drug uptake(free) (Mus musculus [30]): 70 nM; inhibition in vivo at 50 mg/kg (HCT-116 [31]): 12%; Ki [4]: 1160 nM
